Calls of active or inactive are those of the source. The calls are words filed in the database; no cut-off is given here.
T1: Sortase A (Staphylococcus aureus) (UniProt Q9S446)
T1 sequence (whole entry): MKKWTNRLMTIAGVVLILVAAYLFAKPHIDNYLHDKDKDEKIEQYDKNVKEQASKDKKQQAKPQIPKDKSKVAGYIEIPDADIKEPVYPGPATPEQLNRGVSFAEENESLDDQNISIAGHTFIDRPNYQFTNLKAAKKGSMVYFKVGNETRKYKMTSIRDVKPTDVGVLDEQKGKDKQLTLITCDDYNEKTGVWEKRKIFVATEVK

T2: Papain (Carica papaya) (UniProt P00784)
T2 sequence (whole entry): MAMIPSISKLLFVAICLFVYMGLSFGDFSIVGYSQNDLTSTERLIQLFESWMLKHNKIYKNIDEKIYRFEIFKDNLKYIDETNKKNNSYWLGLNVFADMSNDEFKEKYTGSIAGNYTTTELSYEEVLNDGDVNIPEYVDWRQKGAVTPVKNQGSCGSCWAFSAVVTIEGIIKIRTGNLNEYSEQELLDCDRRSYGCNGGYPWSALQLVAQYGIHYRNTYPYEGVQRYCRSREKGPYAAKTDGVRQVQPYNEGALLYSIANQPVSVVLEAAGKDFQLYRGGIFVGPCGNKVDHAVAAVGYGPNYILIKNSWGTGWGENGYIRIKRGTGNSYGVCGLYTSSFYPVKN

T3: Sortase A (Staphylococcus aureus, UniProt Q9S446)
T3 sequence (Q9S446 whole entry): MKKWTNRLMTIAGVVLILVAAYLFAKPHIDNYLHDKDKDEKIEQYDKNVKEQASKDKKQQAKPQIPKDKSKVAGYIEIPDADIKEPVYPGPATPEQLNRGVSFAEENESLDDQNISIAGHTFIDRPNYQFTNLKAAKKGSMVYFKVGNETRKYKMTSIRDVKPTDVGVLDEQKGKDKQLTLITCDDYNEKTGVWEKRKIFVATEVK


What was measured:
[1] = target: T1, Sortase A (Staphylococcus aureus); experiment: Inhibition of Staphylococcus aureus sortase A at 10 ng
Method in brief: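 Purified S. aureus SrtA (2 μM) preincubated with 10 ng compound in DMSO for 1 h at 25 °C. FRET substrate a-LPETG-d was then added to 2 μM in 5 mM CaCl2, 150 mM NaCl, 50 mM Tris-HCl pH 7.5, and incubated 24 h at 37 °C. Fluorescence read at ex 320/em 420 nm. Screened in duplicate; % inhibition = 100 − (well/plate positive-control mean ×100).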

Bacillus anthracis = experiment: (§1) Inhibition of Bacillus anthracis sortase A; set-up: concentration or dose not given beside the values; conditions: concentration not given here
Papain (Carica papaya) = target: T2, Papain (Carica papaya); experiment: Inhibition of Carica papaya papain; set-up: concentration or dose not given beside the values; conditions: concentration not given here
Sortase A = target: T3, Sortase A; experiment: (§2) Inhibition of Staphylococcus aureus sortase A
[2] = Inhibition of Bacillus anthracis sortase C
[3] = Inhibition of Bacillus anthracis sortase B
[4] = as §1
[5] = target: T1, Sortase A (Staphylococcus aureus); experiment: as §2
[6] = substrate: CN(C)CCC(=O)c1cccs1; conditions: Staphylococcus aureus; 50 uM
[7] = substrate: CN(C)CCC(=O)c1ccc(Cl)c(Cl)c1; conditions: Staphylococcus aureus; 200 uM

Row | Molecule | inhibition [1] [%] | inhibition (Bacillus anthracis) [%] | inhibition (Papain (Carica papaya)) [%] | also measured
1 | CN(C)CCC(=O)c1cccc([N+](=O)[O-])c1 | 54.3 | 90.2 | 47.2 | 
2 | CN(C)CCC(=O)c1ccc(Cl)c(Cl)c1 | 89.6 | 90.4 | 49.3 | IC50 (Sortase A): 15 µM; Ki (Sortase A): 15.7 µM; IC50 [2]: 20 µM; IC50 [3]: 14 µM
3 | O=C(CCN1CCOCC1)c1ccc(Cl)cc1 | 84.4 | 90.6 | 50.4 | 
4 | CCOC(=O)N1CCN(CCC(=O)c2ccc(Br)cc2)CC1 | 80.2 | 90.7 | 48.5 | 
5 | CN(C)CCC(=O)c1ccc(S(C)(=O)=O)cc1 | 69.8 | 91.3 | 37.1 | 
6 | C=CC(=O)c1cccs1 |  |  |  | Ki (Sortase A): 69 µM
7 | CC1CCCN(CCC(=O)c2ccc(Br)cc2)C1 (stereo not given) | 56.9 | 83.7 | 33.8 | 
8 | CN(C)CCC(=O)c1cccs1 | 54.8 | 90.7 | 19.1 | IC50 (Sortase A): 47 µM; Ki (Sortase A): 93.2 µM; IC50 [4]: 4.8 µM; IC50 [2]: 15 µM; IC50 [3]: 34 µM
9 | O=C(CCN1CCOCC1)c1ccc(F)cc1 | 47.2 | 89.1 | 46.6 | 
10 | C=CC(O)c1cccs1 (racemic) |  |  |  | Activity [5]: inactive
11 | O=C(CCNc1ccccc1)c1cccc([N+](=O)[O-])c1 | 66 | 87.3 | 34 | 
12 | Cc1ccc(C(=O)CCN2CCOCC2)cc1 | 56.9 | 88.9 | 31.2 | 
13 | Sortase A (Staphylococcus aureus), Q9S446 (protein) MKKWTNRLMTIAGVVLILVAAYLFAKPHIDNYLHDKDKDEKIEQYDKNVKEQASKDKKQQAKPQIPKDKSKVAGYIEIPDADIKEPVYPGPATPEQLNRGVSFAEENESLDDQNISIAGHTFIDRPNYQFTNLKAAKKGSMVYFKVGNETRKYKMTSIRDVKPTDVGVLDEQKGKDKQLTLITCDDYNEKTGVWEKRKIFVATEVK |  |  |  | Km [6]: 5.8 µM; Vmax [6]: 88.8 s⁻¹; Km [7]: 5.91 µM; Vmax [7]: 58 s⁻¹
